Compound activity: PubChem, The Scripps Research Institute Molecular Screening Center
TCR CD3 inh = human TCR-CD3 binding inhibition; TAMRA-labeled TCR probe fluorescence, biochemical; 360,000 compounds, 0.37% hits; inhibition, % at 9.4 µM; AID 651800; in the data active = inhibition above about 19%;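 also: recombinant mutant TCR 2C K166C tagged with TAMRA read by polarization; 0% = receptor in buffer alone and 100% = receptor with positive control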
SIAE inh = human SIAE inhibition, primary screen; SIAE FP-Rh probe binding, fluorescence polarization; 370,000 compounds, 0.69% hits; inhibition, % at 9.66 µM;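 active = inhibition above a cutoff: mean of compounds within the control limits plus 3 SD of those, cut at about 17% in these data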;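 also: 0% = plate median of compound wells and 100% = probe without SIAE protein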
DDE Tn7 FP inh = DD(E)-Tn7 binding inhibition, primary FP screen | P02675 | 370,000 compounds, 0.13% hits | FP displacement of FITC-Tn7 peptide from fibrin DD(E); 0% = median of compound wells per plate | inhibition, % at 8.3 µM | AID 720508;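 active = inhibition above the mean of compounds falling within the control limits plus 3 SD of them, cut at about 14% in these data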;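 also: 0% = plate median of compound wells and 100% = 10 µM Aha-Tn7 peptide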
Target sequence (P02675 whole entry, looked up): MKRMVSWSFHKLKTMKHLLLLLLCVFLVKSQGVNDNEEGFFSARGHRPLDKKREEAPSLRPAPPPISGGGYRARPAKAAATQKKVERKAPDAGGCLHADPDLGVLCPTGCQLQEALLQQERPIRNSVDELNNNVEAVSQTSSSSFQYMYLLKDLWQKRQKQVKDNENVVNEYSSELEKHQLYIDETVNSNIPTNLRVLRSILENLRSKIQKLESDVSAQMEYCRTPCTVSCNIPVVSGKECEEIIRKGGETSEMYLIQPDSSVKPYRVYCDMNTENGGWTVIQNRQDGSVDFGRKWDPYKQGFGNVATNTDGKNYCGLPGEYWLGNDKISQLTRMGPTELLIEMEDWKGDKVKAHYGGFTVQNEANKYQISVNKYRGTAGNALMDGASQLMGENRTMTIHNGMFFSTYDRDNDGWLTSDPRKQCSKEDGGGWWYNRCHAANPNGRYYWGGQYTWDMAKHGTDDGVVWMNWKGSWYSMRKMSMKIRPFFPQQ
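assay system = human clot-derived fibrin DD(E) complex | quantity = Fibrin-DD(E) at 2 µM final | timing = 10 min preincubation, 3 h with tracer, room temperature | signal = fluorescence polarization | measure = percent inhibition | benchmarks = high control wells with 10 µM unlabelled Aha-Tn7 peptide (full inhibition) | replicates = singlicate testing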
DDE Tn6 FP inh = DD(E)-Tn6 binding inhibition, primary FP screen. P02675. Fibrin DD(E) TRITC-Tn6 fluorescence polarization displacement. inhibition, % at 8.3 µM. 370,000 compounds, 0.21% hits. AID 720509;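 active = inhibition above a per-campaign cutoff: mean of compounds within control limits plus 3 SD, cut at about 15% in these data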;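 also: 0% = median of all compound wells on the plate and 100% = blocking peptide control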
HTRA1 inhibitor = blocks human HTRA1 serine peptidase | Q92743 | recombinant HTRA1, FP-rhodamine activity-based probe, fluorescence polarization | inhibition, % at 5.96 µM | 340,000 compounds, 0.5% hits | AID 504803; in the data active = inhibition above about 36%;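 also: 0% = enzyme with DMSO and 100% = wells lacking enzyme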
mABHD4 FP = inhibitors of mouse ABHD4; Q8VD66; purified mABHD4, FP-Rh probe fluorescence polarization; inhibition, % at 8.92 µM; 370,000 compounds, 0.54% hits; AID 720543;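 active = inhibition exceeding the mean over every tested compound plus 3 SD, cut at about 30% in these data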;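 also: 0% = plate median of compound wells and 100% = S159A mutant with DMSO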
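Test system: mABHD4 protein; Read-out basis: % inhibition; Incubation: 45 min + 60 min at 25 °C; Repeats: single replicate; Technique: fluorescence polarization with parallel and perpendicular emission, 525/598 nm; Compound: 8.92 µM, single dose; Benchmarks: full inhibition S159A mutant plus DMSO, zero as sample-well median.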
SIAE inh conf = human SIAE inhibition, confirmation; AID 1117263; shares compounds with SIAE inh; 2,300 compounds, 13% hits; SIAE FP-Rh activity-based probe, fluorescence polarization; inhibition, % at 9.66 µM;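 active = mean inhibition of the replicates above the hit cutoff set in the primary screen, cut at about 17% in these data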;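 also: 0% = SIAE with DMSO and probe and 100% = probe without SIAE; inhibitors lower polarization as more probe stays unbound to SIAE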
Numbers without * were called inactive; . = not tested or not shown. A selection: hits, their analogues and other compounds. The true share with any hit is near 1.8%.

SMILES	TCR CD3 inh	SIAE inh	DDE Tn7 FP inh	DDE Tn6 FP inh	HTRA1 inhibitor	mABHD4 FP	SIAE inh conf
C[n+]1ccc2[nH]c3ccccc3c2c1	4	26*	4	0	.	-1	-6
CCOc1ccc(CN2C(=O)c3ccccc3C2=O)cc1C(=O)N1CCC(C(N)=O)CC1	1	22*	-3	7	-3	4	5
CC1CCN(S(=O)(=O)c2ccc(F)c(C(=O)O)c2)CC1	-1	24*	-8	-2	-6	-1	1
N#Cc1ccc(OCC(=O)N2CCN(S(=O)(=O)c3cccc(Cl)c3)CC2)cc1	0	0	-11	-5	0	1	.
O=C(O)c1cccc(NS(=O)(=O)c2ccc(Cl)c(C(=O)O)c2)c1	1	18*	5	-6	8	6	-3
CCOc1ccc(CCN2CN(C3CCCCC3)CNC2=S)cc1OCC	1	-4	0	-4	-1	-5	.
CCn1c(=O)c(-c2cc(=O)[nH][nH]2)c(O)c2ccccc21	12	-1	0	3	12	15	.
CCN(CC)S(=O)(=O)c1cccc(N=NC2=C(O)CCCC2=O)c1	7	16	-3	-4	16	24	.
CCOC(=O)c1c(C)sc2c1N(C(=O)CN(CC)CC)c1cc(Cl)ccc1S2	3	1	-2	-4	-4	1	.
CCCC(=O)NC(c1ccc(N(C)C)cc1)c1ccc2cccnc2c1O (stereo not drawn)	-11	10	-11	-3	35	16	.
CCOC(=O)N1CCN(C(=O)/C(=C/c2cccs2)NC(=O)c2ccc(OC)c(OC)c2)CC1	0	-4	5	5	0	2	.
N#Cc1cccc(NC(=O)Cn2cnc(S(=O)(=O)N3CCOCC3)c2)c1	.	.	.	.	3	.	.
CN(C)C(=O)Cn1cnc2c(cnn2-c2ccc(F)cc2)c1=O	-3	3	3	-3	-1	5	.
Cc1cc(Cl)ccc1NC(=O)CN1C(=O)NC2(CCCC2)C1=O	-10	-2	-7	5	0	-4	.
COc1cc(Cl)cc(CN2CCC(CCC(=O)NC3CC3)CC2)c1OC	9	-4	-5	0	-2	4	.
CCC(c1ccccc1)c1noc(CCN(CC)CC)n1 (stereo not drawn)	-3	20*	3	12	-1	-4	0
O=C(COC(=O)C1COc2ccccc2O1)NC(=O)NC1CCCCC1 (stereo not drawn)	-6	47*	-2	-2	-7	0	-3
O=C(CCCOc1ccc(Cl)cc1Cl)Nc1ccc(O)cc1C(=O)O	-12	17*	1	1	-1	5	-8
Cc1cccc(C)c1NC(=O)C(c1ccncc1)n1c(=O)c(-c2ccco2)nc2ccccc21 (stereo not drawn)	-9	3	4	-2	.	17	.
COCCN(CCOC)C(=S)Nc1cc(S(=O)(=O)N(C)C)ccc1C	6	20*	4	-3	-2	2	-4
Nc1nc2c(ncn2[C@@H]2O[C@H](C(=O)NC3CCCCC3)[C@@H](O)[C@H]2O)c(=O)[nH]1	-3	49*	1	2	.	-2	43*
O=C(c1ccc(S(=O)(=O)NCC2CCCO2)cc1)N1CCc2ccccc21 (stereo not drawn)	-1	22*	-3	-4	-2	-6	3
COCCN(CC(=O)Nc1ccccc1C(F)(F)F)C(=O)/C=C/c1ccc2ccccc2n1	5	-4	0	-4	-1	8	.
O=Cc1ccc(-c2c(-c3ccccc3)oc3c2C(OCCCCO)CCC3)o1 (stereo not drawn)	-3	4	0	1	.	15	.
Cc1cccc(NC(=O)CN2C(=O)N/C(=C/c3cc(C)n(C(C)C)c3C)C2=O)c1	5	23*	5	5	1	-2	1
SMILES	TCR CD3 inh	SIAE inh	DDE Tn7 FP inh	DDE Tn6 FP inh	HTRA1 inhibitor	mABHD4 FP	SIAE inh conf
CCN(CC)c1ccc(NC(=O)c2cc3c(OC)cccc3[nH]2)cc1	-2	25*	8	-12	22	10	12
CCOc1ccc(/C(O)=C2/C(=O)C(=O)N(CCCN3CCOCC3)C2c2ccc(F)cc2)cc1C (stereo not drawn)	-4	-1	-7	-3	1	12	.
Cc1c(C)n(C)c2ccc(C(=O)NCCN3CCOCC3)cc12	-6	1	-1	-4	-6	0	.
CCOc1ccc(NC(=O)C/C(C)=N/NC(=O)c2cnccn2)cc1	7	20*	-4	7	4	-5	0
CCOC(=O)CC(=O)CSc1nc2c(sc(=S)n2-c2ccc(OCC)cc2)c(=O)[nH]1	-3	20*	-2	-2	-10	0	-2
Cc1ccc(OCc2nnc(SCC(=O)Nc3cccc4ccccc34)n2Cc2ccco2)cc1	.	-12	3	0	.	-13	.
Nc1ccccc1NC1=CC(=O)CC(c2ccco2)C1 (stereo not drawn)	-2	19*	-3	-6	8	23	3
O=[N+]([O-])c1cc(Br)cc(C=Nc2ccc3c(c2)OCO3)c1O	8	-16	4	0	3	26	.
O=C(/C=C/c1ccc(F)cc1)NC(=S)Nc1ccccc1O	4	-9	5	-5	-18	-16	.
COc1ccc(OC)c(Nc2nc(-c3cccs3)cs2)c1	0	20*	8	2	10	27	2
Clc1ccc2c(N/N=C/c3ccc(Br)cc3)ccnc2c1	-4	19*	3	-7	-9	14	13
CCOC(=O)N1CCN(C2=C(NS(=O)(=O)c3ccc(C)cc3)C(=O)c3ccccc3C2=O)CC1	2	20*	-2	3	17	20	8
CCOc1cc(/C=N/Nc2nc(-c3cccc(S(=O)(=O)N4CCCC4)c3)cs2)ccc1O	-1	21*	1	-3	18	1	-1
Oc1ccccc1C=NNC(=S)NN=Cc1ccccc1O	18	42*	-3	1	32	28	52*
Cc1cc(C)nc(/N=C(\N)Nc2ccc3c(c2)OCCO3)n1	-6	18*	5	-1	-2	7	-5
Cc1cc2c(cc1C)NC1=C(N2)OC(c2cccc(O)c2)C1=O (stereo not drawn)	-4	28*	3	0	-2	-2	-10
C/C(=N\NC(=O)c1cc2ccccc2cc1O)c1cccs1	3	28*	8	0	27	14	1
